The subject of one series is human. The series is described as follows: concentration in blood after dosing; negative times count back from the end of exposure. Particulars: dosed: trichloroethylene, 100 ppm, inhalation, duration: 6 hr, female. The procedure, abridged: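 Data points giving concentration or amount against time came from published in vivo toxicokinetic studies and from two structured collections. PubMed searching, classifier screening and manual review located the studies. Most points were digitised from plot screenshots using WebPlotDigitizer, the rest were copied from tables, and all keep their reported units.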

Series [1] deals with Mouse. The series is described as follows: concentration in plasma after dosing. Particulars: 10 min; dosed: 2-Hydroxy-4-methoxybenzophenone; 50 mg/kg; iv; Female; B6C3F1.
The subject of series [2] is Mouse. The series is described as follows: concentration in plasma after dosing. As to conditions: 0.25 h; dosed: 2-Hydroxy-4-methoxybenzophenone; 250 mg/kg; oral; Female; B6C3F1.
Series [3] relates to Rat. Description: concentration in plasma after dosing. As to conditions: dosed: 2-Hydroxy-4-methoxybenzophenone, 100 mg/kg, oral, Male, F344.
Series [4] concerns Mouse. Description: concentration in plasma after dosing. Particulars: 2 h; dosed: 2-Hydroxy-4-methoxybenzophenone; 50 mg/kg; iv; Male; B6C3F1.
In series [5] the test system is Rat. Description: concentration in plasma after dosing. As to conditions: 5 min; dosed: alpha-Thujone; 25 mg/kg; oral; Male; Harlan Sprague Dawley.
The test system of series [6] is Rat. The series is described as follows: concentration in plasma after dosing. As to conditions: 1.5 h; dosed: alpha-Thujone; 25 mg/kg; oral; Male; Harlan Sprague Dawley.
Series [7] relates to Rat. Description: concentration in plasma after dosing. Particulars: 1.5 h; dosed: Primidone; 30 mg/kg; oral; Male; F344.
Series [8] relates to Rat. Description: concentration in plasma after dosing. Particulars: 1.5 h; dosed: Primidone; 80 mg/kg; oral; Male; F344.
The test system of series [9] is Rat. The series is described as follows: concentration in plasma after dosing. As to conditions: 9 h; dosed: Primidone; 130 mg/kg; oral; Male; F344.

Our source for the concentration in blood and concentration in plasma values is EPA's CvTdb concentration-time database.

SMILES strings stand for the structures.

Turning to `OCC(Cl)(Cl)Cl` [trichloroethanol], the concentration in blood in the series with human (0 h) is 4610 ng/mL; with human (18 h), 4180 ng/mL; with human (24 h) it was 8180 ng/mL; in the series with human (42 h), 6260 ng/mL; in the series with human (48 h), 11800 ng/mL; in the series with human (66 h), 6560 ng/mL. The concentration in blood in the series with human (72 h) is 13100 ng/mL; in the series on human (90 h) it was 5590 ng/mL; with human (96 h) it was 9980 ng/mL; in the series on human (160 h), 1570 ng/mL; in the series on human (-6 h, during exposure) it was 212 ng/mL.

Consider `O=C(c1ccccc1)c1ccc(O)cc1O` [2,4-Dihydroxybenzophenone], for which the concentration in plasma in the series on Mouse [1] was found to be 2270 ng/mL; with Mouse [2], 1050 ng/mL; with Rat [3] (0.5 h), 160 ng/mL; in the series with Rat [3] (5 h), 40 ng/mL; in the series on Mouse [4] it was 266 ng/mL.

On to `CC(C)[C@]12CC(=O)[C@H](C)[C@H]1C2` [alpha-Thujone], for which the concentration in plasma turned out to be 93.4 ng/mL in the series on Rat [5] and 130 ng/mL in the series with Rat [6].

As for `CCC1(c2ccccc2)C(=O)NCNC1=O` [Primidone], the values for the concentration in plasma with Rat [7], in the series with Rat [8] and with Rat [9] were 14000 ng/mL, 35000 ng/mL and 10400 ng/mL, respectively.
